The MIC is the lowest concentration found to suppress growth. High values mean a need for much substance, low ones inhibition by little substance.

Common to all, as to assay type: functional
Experiment [1] has as its system Candida albicans. Description: Antimicrobial activity against Candida albicans after 24 hrs by broth microdilution method. For orientation: Broth dilution looks for growth in wells or tubes with falling amounts of substance.
Experiment [2] relates to Escherichia coli. Description: Antimicrobial activity against Escherichia coli after 24 hrs by broth microdilution method. The gist of the method:
(§1)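 MICs determined by two-fold broth microdilution following CLSI guidelines (M100-S22), with compound concentrations of […] in the well. Every well except the blank was inoculated with the test bacterium and incubated at 37 °C for 24 h. MIC was taken as the lowest concentration with no visible growth.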

In experiment [3] the test system is Staphylococcus aureus. Description: Antimicrobial activity against Staphylococcus aureus after 24 hrs by broth microdilution method. The gist of the method:
as §1

Experiment [4] has as its system Acinetobacter baumannii. Description: Antimicrobial activity against Acinetobacter baumannii after 24 hrs by broth microdilution method. The gist of the method: as §1
In experiment [5] the test system is Bacillus subtilis. Put plainly: Antimicrobial activity against Bacillus subtilis after 24 hrs by broth microdilution method. An outline of the steps: as §1
The subject of experiment [6] is Stenotrophomonas maltophilia. Description: Antimicrobial activity against Stenotrophomonas maltophilia after 24 hrs by broth microdilution method. The gist of the method: as §1

≈ marks a conversion by molar mass, not a printed value.

For `Fc1ccc(Nc2nn3c(-c4ccccc4)nnc3c3ccccc23)cc1`, the MIC in experiment [1] is over 128 µg/mL; in experiment [2], over 128 µg/mL; in experiment [3], 16 µg/mL (≈ 45 µM); in experiment [4], over 128 µg/mL; in experiment [5] it was over 128 µg/mL; in experiment [6] it was over 128 µg/mL.

`Cc1ccc(Nc2nn3c(-c4ccccc4)nnc3c3ccccc23)cc1`: the MIC in experiment [1] was over 128 µg/mL; in experiment [2] it was over 128 µg/mL; in experiment [3], 32 µg/mL (≈ 91.1 µM); in experiment [4], over 128 µg/mL; in experiment [5], over 128 µg/mL; in experiment [6], over 128 µg/mL.

`c1ccc(-c2nnc3c4ccccc4c(N4CCNCC4)nn23)cc1`: the MIC in experiment [1] turned out to be 32 µg/mL (≈ 96.9 µM); in experiment [2] it was 128 µg/mL (≈ 387 µM); in experiment [3], 32 µg/mL (≈ 96.9 µM); in experiment [4], 64 µg/mL (≈ 194 µM); in experiment [5] it was 64 µg/mL (≈ 194 µM); in experiment [6], 32 µg/mL (≈ 96.9 µM).

For `Fc1ccc(Nc2nn3cnnc3c3ccccc23)cc1`, the MIC in experiment [1] was over 128 µg/mL; in experiment [2], over 128 µg/mL; in experiment [3], 64 µg/mL (≈ 229 µM); in experiment [4], over 128 µg/mL; in experiment [5], over 128 µg/mL; in experiment [6], over 128 µg/mL.

`Clc1ccc(Nc2nn3cnnc3c3ccccc23)cc1`: the MIC in experiment [1] was over 128 µg/mL; in experiment [2], over 128 µg/mL; in experiment [3], 32 µg/mL (≈ 108 µM); in experiment [4] it was over 128 µg/mL; in experiment [5] it was over 128 µg/mL; in experiment [6], over 128 µg/mL.

Take `COc1ccc(Nc2nn3cnnc3c3ccccc23)cc1`: the MIC is over 128 µg/mL in experiment [1]; over 128 µg/mL in experiment [2]; 128 µg/mL (≈ 439 µM) in experiment [3]; over 128 µg/mL in experiment [4]; over 128 µg/mL in experiment [5]; over 128 µg/mL in experiment [6].

Turning to `Cc1ccc(Nc2nn3cnnc3c3ccccc23)cc1`, the MIC was over 128 µg/mL in experiment [1]; over 128 µg/mL in experiment [2]; 32 µg/mL (≈ 116 µM) in experiment [3]; over 128 µg/mL in experiment [4]; over 128 µg/mL in experiment [5]; over 128 µg/mL in experiment [6].

Take `c1ccc2c(c1)c(N1CCNCC1)nn1cnnc21`: the MIC in experiment [1], in experiment [2], in experiment [3], in experiment [4], in experiment [5] and in experiment [6] was over 128 µg/mL in each case.

Take `COc1ccc(Nc2nn3c(C)nnc3c3ccccc23)cc1`: the MIC in experiment [1] is over 128 µg/mL; in experiment [2] it was over 128 µg/mL; in experiment [3] it was 16 µg/mL (≈ 52.4 µM); in experiment [4], over 128 µg/mL; in experiment [5], over 128 µg/mL; in experiment [6], over 128 µg/mL.

In the case of `Cc1ccc(Nc2nn3c(C)nnc3c3ccccc23)cc1`, the MIC in experiment [1] was over 128 µg/mL; in experiment [2], over 128 µg/mL; in experiment [3], 64 µg/mL (≈ 221 µM); in experiment [4] it was over 128 µg/mL; in experiment [5], over 128 µg/mL; in experiment [6] it was over 128 µg/mL.

Regarding `Cc1nnc2c3ccccc3c(Nc3ccccc3Cl)nn12`, the minimum inhibitory concentration (MIC) in experiment [1] is over 128 µg/mL; in experiment [2], over 128 µg/mL; in experiment [3], 32 µg/mL (≈ 103 µM); in experiment [4], over 128 µg/mL; in experiment [5] it was over 128 µg/mL; in experiment [6], over 128 µg/mL.

For `Cc1nnc2c3ccccc3c(N3CC(C)CC(C)C3)nn12` (stereo not drawn), the MIC was over 128 µg/mL in experiment [1]; over 128 µg/mL in experiment [2]; 32 µg/mL (≈ 108 µM) in experiment [3]; over 128 µg/mL in experiment [4]; 64 µg/mL (≈ 217 µM) in experiment [5]; over 128 µg/mL in experiment [6].

On to `OC(Cn1cncn1)(Cn1cncn1)c1ccc(F)cc1F` [FLUCONAZOLE], for which, in experiment [1], the MIC worked out at 1 µg/mL (≈ 3.27 µM).

Turning to `C[C@H]1COc2c(N3CCN(C)CC3)c(F)cc3c(=O)c(C(=O)O)cn1c23.C[C@H]1COc2c(N3CCN(C)CC3)c(F)cc3c(=O)c(C(=O)O)cn1c23.O` [LEVOFLOXACIN], the MIC was 0.25 µg/mL in experiment [2]; 0.5 µg/mL in experiment [3]; 0.25 µg/mL in experiment [4]; 1 µg/mL in experiment [5]; 0.5 µg/mL in experiment [6].
